We go through seven molecules from ChEMBL document CHEMBL2046422, “Structure-activity relationship of nonacidic quinazolinone inhibitors of human microsomal prostaglandin synthase 1 (mPGES 1)” (J Med Chem, 2012).

pIC50: −log10 of the molar value. A value given as a limit tells only on which side of the number the result lay.

Data set [1] concerns the target T1, 5-lipoxygenase/FLAP (Homo sapiens) (UniProt P09917+P20292). The experiment in a line: Inhibition of 5-lipoxygenase/FLAP in calcium ionophore-stimulated human whole blood assessed as residual LTB4 level at 10 uM preincubated for 15 mins prior to calcium ionophore-stimulation measured after 15 mins by LC-MS/MS analysis. The class given is protein-complex assay. A digest of the protocol:
(§1)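 Heparinized human whole blood (500 μL) was preincubated with compound for 15 min at 37 °C. It was then stimulated with 20 μM calcium ionophore A23187 in autologous plasma for 15 min at 37 °C and chilled on ice for 5 min. Plasma was collected by centrifugation at 4 °C. Eicosanoids were recovered by liquid–liquid extraction with deuterated internal standards and quantified by LC-MS/MS (MRM). Levels are relative to vehicle-treated blood.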

In data set [2] the target is T2, Prostaglandin G/H synthase 1 (Ovis aries) (UniProt P05979).
T2 sequence (whole entry): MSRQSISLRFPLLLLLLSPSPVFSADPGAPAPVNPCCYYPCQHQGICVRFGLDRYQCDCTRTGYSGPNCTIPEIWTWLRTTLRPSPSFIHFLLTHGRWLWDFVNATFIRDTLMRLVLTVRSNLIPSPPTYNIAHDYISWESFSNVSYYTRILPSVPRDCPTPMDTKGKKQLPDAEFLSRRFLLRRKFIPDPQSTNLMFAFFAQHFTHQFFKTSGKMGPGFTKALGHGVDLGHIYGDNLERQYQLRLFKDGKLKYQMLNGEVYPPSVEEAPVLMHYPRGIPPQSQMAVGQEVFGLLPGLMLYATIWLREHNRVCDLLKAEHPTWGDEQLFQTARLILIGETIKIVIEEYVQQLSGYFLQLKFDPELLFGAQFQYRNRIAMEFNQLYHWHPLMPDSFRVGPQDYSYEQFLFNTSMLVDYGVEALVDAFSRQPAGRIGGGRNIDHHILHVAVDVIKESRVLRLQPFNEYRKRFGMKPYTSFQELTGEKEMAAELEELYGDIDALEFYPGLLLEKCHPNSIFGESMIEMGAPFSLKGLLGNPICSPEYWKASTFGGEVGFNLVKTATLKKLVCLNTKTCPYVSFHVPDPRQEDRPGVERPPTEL
The experiment in a line: Inhibition of ovine COX1-mediated PGE2 synthesis using PGH2 as substrate at 1 uM by LC-MS/MS analysis relative to control. Summed up: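 Direct enzyme test with a COX inhibitor screening kit, run per the kit protocol: COX-1 was ovine, COX-2 human recombinant. […] Prostaglandins were quantified by LC-MS/MS after solid-phase extraction. Mean of n ≥ 3.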

Data set [3] has as its target Prostaglandin G/H synthase 1 (Homo sapiens) (UniProt P23219). The experiment in a line: Inhibition of COX1 in human whole blood assessed as residual PGD2 level at 10 uM after 1 hr by LC-MS/MS analysis relative to control. A digest of the protocol:
(§2)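 Human venous blood was drawn without additives, and compound was added. Samples clotted at 37 °C for 1 h; negative controls were chilled on ice at once. After 5 min on ice, plasma was separated at 4 °C. It was mixed with H₃PO₄, EDTA, BHT and deuterated internal standards, then put through solid-phase extraction. TXB₂ and PGD₂ were measured by LC-MS/MS, relative to vehicle-treated blood.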

Data set [4] concerns HeLa. The experiment in a line: Cytotoxicity against IL1beta and TNFalpha-stimulated human HeLa cells at 1 to 10 uM after 24 hrs by WST1 assay. The format is cell-based. A digest of the protocol:
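HeLa cells were seeded at 3 × 10³ per well and grown 24 h at 37 °C. They were then stimulated with IL-1β (1 ng/mL) + TNFα (5 ng/mL) while treated with compound at 1, 10 or 100 μM, or DMSO, for 24 h. WST-1 was added for 90–150 min and absorbance read at 450 nm against 620 nm. Viability is percent of DMSO control, SEM, n ≥ 3.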
On the technique in general: Formazan colour is commonly taken as a measure of viable cells.

Data set [5] concerns the target T1, 5-lipoxygenase/FLAP (Homo sapiens). Description: Inhibition of 5-lipoxygenase/FLAP in calcium ionophore-stimulated human whole blood assessed as residual 12(s)HETE level at 10 uM preincubated for 15 mins prior to calcium ionophore-stimulation measured after 15 mins by LC-MS/MS analysis. The class given is protein-complex assay. A digest of the protocol: as §1

Data set [6] deals with Prostaglandin G/H synthase 1 (Homo sapiens) (UniProt P23219). The experiment in a line: Inhibition of COX1 in human whole blood assessed as residual TXB2 level at 10 uM after 1 hr by LC-MS/MS analysis relative to control. A digest of the protocol: as §2
For data set [7], the target named is T3, Prostaglandin E synthase (Homo sapiens, UniProt O14684).
T3 sequence (O14684 whole entry): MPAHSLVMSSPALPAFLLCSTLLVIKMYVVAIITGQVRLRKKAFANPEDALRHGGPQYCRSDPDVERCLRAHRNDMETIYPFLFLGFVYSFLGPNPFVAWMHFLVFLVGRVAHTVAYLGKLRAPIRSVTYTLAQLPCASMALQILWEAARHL
The experiment in a line: Inhibition of mPGES-1 derived from IL1beta and TNFalpha stimulated human HeLa cells microsomal fraction using PGH2 as substrate preincubated for 30 mins prior to substrate addition measured after 1 min by LC-MS/MS analysis. Summed up: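 Microsomes were pelleted by ultracentrifugation and resuspended in buffer with 2.5 mM GSH; protein was measured by Bradford. Screening used 1 μM final compound, and IC₅₀ (95% CI) came from increasing concentrations. PGE₂ was read by LC-MS/MS after solid-phase extraction with deuterated standards; n ≥ 3.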

Data set [8] deals with T4, Prostaglandin E synthase (Homo sapiens) (UniProt O14684).
T4 sequence (whole entry): T3 sequence (O14684 whole entry)
The experiment in a line: Inhibition of mPGES-1 in IL1beta and TNFalpha-stimulated human HeLa cells assessed as PGE2 level at 10 uM after 24 hrs by LC-MS/MS analysis relative to control. The class given is cell-based. A digest of the protocol:
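HeLa cells (2 × 10⁴) were grown 24 h at 37 °C. The medium was then replaced with IL-1β (1 ng/mL) + TNFα (5 ng/mL), or PBS for unstimulated controls, together with compound at 1, 10 or 100 μM, or DMSO, for 24 h at 37 °C. Supernatant PGE₂ was quantified by LC-MS/MS after solid-phase extraction with deuterated standards. Inhibition is percent of DMSO control corrected for unstimulated background, SEM, n ≥ 3.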

For data set [9], the target named is T4, Prostaglandin E synthase (Homo sapiens). The experiment in a line: Inhibition of mPGES-1 in IL1beta and TNFalpha-stimulated human HeLa cells assessed as PGE2 level at 1 uM after 24 hrs by LC-MS/MS analysis relative to isolated enzyme.

Prostaglandin G/H synthase 1 (Homo sapiens), sequence (P23219 whole entry): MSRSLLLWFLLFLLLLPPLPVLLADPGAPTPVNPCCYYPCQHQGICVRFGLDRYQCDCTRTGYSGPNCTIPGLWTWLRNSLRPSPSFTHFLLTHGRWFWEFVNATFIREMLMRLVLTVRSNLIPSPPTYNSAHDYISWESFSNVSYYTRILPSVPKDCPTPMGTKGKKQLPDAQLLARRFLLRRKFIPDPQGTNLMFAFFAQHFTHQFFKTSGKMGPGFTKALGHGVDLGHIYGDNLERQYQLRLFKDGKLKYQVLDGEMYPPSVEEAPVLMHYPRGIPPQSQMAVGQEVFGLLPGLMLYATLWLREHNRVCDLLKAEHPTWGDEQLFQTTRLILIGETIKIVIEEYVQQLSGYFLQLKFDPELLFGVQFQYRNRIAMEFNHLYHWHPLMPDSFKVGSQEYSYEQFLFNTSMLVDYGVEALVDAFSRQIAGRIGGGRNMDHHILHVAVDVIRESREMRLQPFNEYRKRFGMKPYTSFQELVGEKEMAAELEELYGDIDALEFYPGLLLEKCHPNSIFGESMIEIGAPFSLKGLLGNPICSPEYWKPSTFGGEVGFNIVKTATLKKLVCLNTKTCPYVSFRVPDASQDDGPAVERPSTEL

Usually inhibition stands for the relative decrease from the control value, in per cent. Broadly, the pIC50 is −log10 of the IC50, conventionally taken in molar units. For `CCCc1nc2ccc(NC(=O)c3c(F)cccc3Cl)cc2c(=O)n1Cc1cccc(Cl)c1`, the Activity in data set [1] was 94.1%; in [3] it was 89.4%; in [4] it was “Non-toxic”; in data set [5] it was 123%; in [6], 84.4%. For the same molecule, in data set [2], the inhibition is below 0%. The molecule further gave a pIC50 in [7] of 6.43.
For the molecule `CCCc1nc2ccc(NC(=O)c3ccccc3Cl)cc2c(=O)n1Cc1ccc(-c2ccccc2)cc1`, the Activity in data set [1] was 71.9%; in data set [3], 84.9%; in data set [4], “Non-toxic”; in data set [5], 110%; in data set [6], 86.4%. In addition, the inhibition was determined as 8.4% in data set [2] and 70% in data set [8]. In [7], this molecule had a pIC50 of 6.66.
Regarding `CCCc1nc2ccc(NC(=O)c3ccccc3C)cc2c(=O)n1Cc1cccc(Cl)c1`, the Activity is 72.7% in data set [1]; 128% in data set [3]; “Non-toxic” in data set [4]; 88.9% in [5]; 81.9% in data set [6]. The molecule also yielded an inhibition in [2] below 0%. In addition, in [7], the pIC50 was 6.59.
With `CCCc1nc2ccc(NC(=O)c3ccccc3Cl)cc2c(=O)n1Cc1ccc(-c2ccc(Cl)cc2)cc1`, the Activity is 151% in [1]; 96.1% in [3]; “Non-toxic” in data set [4]; 93.2% in data set [5]; 97.3% in data set [6]. In data set [2], this molecule yielded an inhibition of 2.6%.
On to `CCCc1nc2ccc(NC(=O)c3ccccc3Cl)cc2c(=O)n1Cc1ccc(-c2cccc(Cl)c2)cc1`, for which the Activity in [1] came out at 83%; in data set [3] it was 98.5%; in data set [5] it was 80%; in data set [6], 90%. This molecule also showed an inhibition in data set [2] below 0%. In [7], this molecule showed a negative-log IC50 (pIC50) of 6.89.
In the case of `CCCc1nc2ccc(NC(=O)c3ccccc3Cl)cc2c(=O)n1Cc1ccc(-c2cccc(OC)c2)cc1`, the Activity in data set [1] was 70.9%; in [3], 91.7%; in [4], “Non-toxic”; in [5] it was 85.5%; in [6] it was 89%. Besides, the inhibition in data set [2] stood at 20.1%; in [8], 97%. Besides, the potency shift in data set [9] came to 28%. This molecule also had a pIC50 in data set [7] of 6.68.
Regarding `CCCc1nc2ccc(NC(=O)c3ccccc3Cl)cc2c(=O)n1Cc1cccc(Cl)c1`, the Activity in data set [1] is 93.7%; in [3], 86.5%; in [4], “Non-toxic”; in data set [5] it was 92.8%; in data set [6], 90.4%. The inhibition in data set [2] is below 0%. The pIC50 in data set [7] was 6.44.
